Data from ChEMBL document CHEMBL1122640, “Studies on heterocyclic compounds. 6. Synthesis and analgesic and antiinflammatory activities of 3,4-dimethylpyrano[2,3-c]pyrazol-6-one derivatives” (J Med Chem, 1984).

Key:
Mus musculus = organism: Mus musculus; assay: Compound was tested for […] activity by phenylquinone writhing method in mice.; type: functional
How it was run: (§1)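 Phenylquinone (0.03% in 5% aqueous ethanol, 10 mL/kg ip) given to female ddN mice (18-22 g); test drug given orally 30 min beforehand. Writhes counted over 15 min, starting 5 min after phenylquinone. Five to ten mice per dose; values given with range and n.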

Rattus norvegicus [1] = assay: Antiinflammatory activity, % inhibition was reported 3 hr after carrageenan injection in the hind paw edema test in rats: dose=80 mg/kg.; type: functional
How it was run: (§2)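 Male Wistar rats (90-120 g); paw edema raised by subcutaneous injection of 0.1 mL 1% carrageenin into the hind foot pad. Drug given orally at 80 mg/kg. Swelling inhibition read 3 h after carrageenin and compared with vehicle control for significance.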

[2] = Acute lethal toxicity on day 7 was determined; type: organism-based; settings: mouse, in vivo
Mus sp. = assay: Analgesic activity by phenylquinone writhing method in mice after peroral administration; type: functional; settings: po; how it was run: as §1
Rattus norvegicus [3] = assay: Antiinflammatory activity, % inhibition was reported 3 hr after carrageenan injection in the hind paw edema test in rats: dose=80 mg/kg; type: functional; how it was run: as §2
Rattus norvegicus [4] = assay: Compound was tested for antiinflammatory activity and the % inhibition was reported 3 hr after carrageenan injection in the hind paw edema test in rats: dose=80 mg/kg; type: functional; how it was run: as §2
Rattus norvegicus [5] = assay: Compound was tested for antiinflammatory activity and the % inhibition was reported 3 h after carrageenan injection in the hind paw edema test in rats: dose=40 mg/kg, p.o.; type: functional; settings: po
How it was run: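 Male Wistar rats (90-120 g) given 0.1 mL 1% carrageenin subcutaneously into the hind foot pad. Drug given po at 40 mg/kg. Edema inhibition read at 3 h after carrageenin and compared with vehicle control.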

Row | Structure (SMILES) | ED50 (Mus musculus) [mg/kg] | inhibition in vivo at 80 mg/kg (Rattus norvegicus [1]) [%] | other results
1 | CCCCCn1nc(C)c2c(C)cc(=O)oc21 | > 100 | 3.5 | 
2 | Cc1cc(=O)oc2nn(C)c(C)c12 | 6.09 | 3.3 | LD50 at 7 day [2]: 250 mg/kg
3 | CCCCn1nc(C)c2c(C)cc(=O)oc21 | > 100 | -0.9 | 
4 | Cc1cc(=O)oc2c1c(C)nn2CCO | 100 | -0.9 | 
5 | CCCCCn1nc2oc(=O)cc(C)c2c1C | 60.6 | -5.4 | 
6 | Cc1cc(=O)oc2c1c(CC(=O)O)nn2C | > 100 | -3.1 | 
7 | CCCCn1nc2oc(=O)cc(C)c2c1C | > 100 | -3.1 | 
8 | CCn1nc(C)c2c(C)cc(=O)oc21 | 24.9 | 12.1 | 
9 | Cc1cc(O)oc2nnc(CC(=O)O)c1-2 | > 100 | 6.4 | 
10 | CCOC(=O)Cc1nnc2oc(O)cc(C)c1-2 | > 100 | -4.1 | 
11 | Cc1cc(=O)oc2nn(CCCl)c(C)c12 |  | -2.1 | ED50 (Mus sp.): 56 mg/kg
12 | Cc1cc(=O)oc2c1c(C)nn2C(C)C | > 100 | 1.1 | 
13 | Cc1cc(=O)oc2c1c(C)nn2C | 11.6 | 4.7 | LD50 at 7 day [2]: > 1500 mg/kg
14 | Cc1cc(=O)oc2nn(CCN3CCOCC3)c(C)c12 | > 100 | 4.4 | 
15 | CCOC(=O)Cc1nn(C)c2oc(=O)cc(C)c12 | > 100 | -3.1 | 
16 | Cc1cc(=O)oc2nn(C(C)C)c(C)c12 | 35.3 | 3.7 | 
17 | CCn1nc2oc(=O)cc(C)c2c1C | 14.6 |  | inhibition in vivo at 80 mg/kg (Rattus norvegicus [3]): 13.1%
18 | CCCn1nc2oc(=O)cc(C)c2c1C | 72.6 | 4.9 | 
19 | CCCn1nc(C)c2c(C)cc(=O)oc21 | 54.3 | -0.6 | 
20 | CC(=O)n1nc2oc(=O)cc(C)c2c1C |  | 4.5 | ED50 (Mus sp.): 12.2 mg/kg
21 | Cc1cc(=O)oc2nn(C(=O)c3ccccc3)c(C)c12 |  | 11.9 | ED50 (Mus sp.): 35 mg/kg
22 | Cc1cc(=O)oc2nn(CCO)c(C)c12 | > 100 | 1.8 | 
23 | Cc1cc(=O)oc2nn(C(=O)c3ccco3)c(C)c12 |  | 2.2 | ED50 (Mus sp.): 74.3 mg/kg
24 | CCN(CC)CCn1nc2oc(=O)cc(C)c2c1C | 100 |  | inhibition in vivo at 80 mg/kg (Rattus norvegicus [4]): 17%
25 | Cc1cc(=O)oc2nn(C(=O)CCl)c(C)c12 |  | 5.2 | ED50 (Mus sp.): > 100 mg/kg
26 | Cc1c(N(C)C)c(=O)n(-c2ccccc2)n1C [AMINOPYRINE] | 19.2 |  | inhibition in vivo at 80 mg/kg (Rattus norvegicus [4]): 17.5%
27 | CC(=O)Oc1ccccc1C(=O)O [ASPIRIN] |  |  | ED50 (Mus sp.): > 100 mg/kg
28 | CC(C)Cc1ccc(C(C)C(=O)O)cc1 (centres undefined) [IBUPROFEN] | 50 |  | inhibition in vivo at 80 mg/kg (Rattus norvegicus [4]): 39%
29 | Cc1cccc(Nc2ccccc2C(=O)O)c1C [MEFENAMIC ACID] | 45.9 |  | inhibition in vivo at 40 mg/kg (Rattus norvegicus [5]): 33.1%
